T cruzi growth-1: T. cruzi intracellular proliferation inhibitors, primary screen, cell-based, beta-gal Tulahuen parasites, NIH3T3 host, luminescence; T. cruzi beta-gal in NIH3T3, GalScreen luminescence, 90 h; inhibition, % at 8.34 µM; hit rate 5.9% among 77,000; AID 624255, 2012;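 active = mean inhibition above about 93%, with at least 55% of replicates each passing it, limit read from the data, passing the limit was not always enough; inconclusive = only one of those two conditions holds; inactive = neither condition holds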
Pf Dd2 inh: P. falciparum Dd2 growth inhibitors, primary screen, SYBR Green fluorescence, single dose replicates. hit rate 2.3% among 94,000. activity change, % at 10 µM. 72 h; hits give low values; in the data active = activity change below about -80%; inconclusive = no clear call, values can overlap the other calls
GASC1 inh: inhibitors of GASC-1 (KDM4C) histone demethylase, primary screen, biochemical, single concentration HTS. Lysine-specific demethylase 4C (Homo sapiens), Q9H3R0. GST-KDM4C 2-372, H3K9me3 peptide, LANCE TR-FRET. inhibition, % at 12.5 µM. hit rate 0.15% among 96,000;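 active = mean replicate inhibition above about 25%, with at least 55% of replicates also reaching it, limit read from the data, passing the limit was not always enough; inconclusive = only one of those two conditions met; inactive = neither condition met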
Target sequence (Q9H3R0 2-372 limits assumed): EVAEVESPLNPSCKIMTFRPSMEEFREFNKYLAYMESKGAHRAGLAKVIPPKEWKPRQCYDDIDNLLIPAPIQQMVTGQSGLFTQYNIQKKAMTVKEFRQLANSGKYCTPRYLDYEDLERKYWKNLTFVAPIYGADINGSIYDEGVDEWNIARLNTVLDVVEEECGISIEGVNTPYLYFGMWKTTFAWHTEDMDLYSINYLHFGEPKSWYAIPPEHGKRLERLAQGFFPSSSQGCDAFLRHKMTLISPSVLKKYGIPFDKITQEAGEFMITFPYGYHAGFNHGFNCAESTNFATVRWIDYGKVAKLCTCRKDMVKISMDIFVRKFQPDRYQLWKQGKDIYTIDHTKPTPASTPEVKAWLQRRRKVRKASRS
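Test system – GST-tagged GASC-1 (JMJD2C) catalytic fragment, aa 2-372 · Medium – HEPES buffer, pH 7.5, plus ascorbate · Reagent – H3K9me3 peptide with Fe(II)/2OG · Compound – one test concentration per compound · Timing – 30 min reaction, 60 min detection, RT · Technique – TR-FRET with Eu antibody and ULight streptavidin, EDTA stop · Read-out basis – inhibition from TR-FRET ratio decrease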
IDH1 mut inh: inhibitors of IDH1 R132H reductase, primary screen, biochemical, plate reader, single point; Isocitrate dehydrogenase [NADP] cytoplasmic (Homo sapiens), O75874; diaphorase/resazurin fluorescence, 60 min; inhibition, % at 10 µM; hit rate 0.18% among 70,000; AID 624101, 2012; in the data active = inhibition above about 34%; inconclusive = no clear call, values can overlap the other calls; inactive = below about 11%;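 also: 0% = DMSO and 100% = no enzyme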
Target sequence (O75874 whole entry R132H): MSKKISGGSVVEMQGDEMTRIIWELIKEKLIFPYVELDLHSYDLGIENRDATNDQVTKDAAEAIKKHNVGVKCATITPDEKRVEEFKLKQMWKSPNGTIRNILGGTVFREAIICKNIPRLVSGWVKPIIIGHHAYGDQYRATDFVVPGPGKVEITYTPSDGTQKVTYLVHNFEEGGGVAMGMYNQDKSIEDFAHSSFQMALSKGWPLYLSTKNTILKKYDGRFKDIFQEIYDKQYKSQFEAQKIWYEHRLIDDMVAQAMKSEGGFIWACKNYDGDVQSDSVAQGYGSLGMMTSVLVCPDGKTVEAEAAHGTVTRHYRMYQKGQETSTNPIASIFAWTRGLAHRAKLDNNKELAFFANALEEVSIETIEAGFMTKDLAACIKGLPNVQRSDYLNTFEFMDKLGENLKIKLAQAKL
T cruzi growth-2: T. cruzi intracellular proliferation inhibitors, confirmation, cell-based, NIH3T3 host, beta-gal parasite, luminescence, cherry-pick; hit rate 72% among 5,600; shares compounds with T cruzi growth-1; inhibition, % at 8.35 µM; AID 651739, 2012; T. cruzi beta-gal in NIH3T3, GalScreen luminescence, 90 h;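 active = mean replicate inhibition above about 95% and at least 55% of replicates individually reaching it, limit read from the data; inconclusive = only one of the two criteria is met; inactive = neither criterion is met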
T cruzi growth-3: inhibitors of intracellular T. cruzi replication, confirmation, NIH3T3 host cells, beta-gal parasites, cherry-pick, set 2; shares compounds with T cruzi growth-1; T. cruzi beta-gal in NIH3T3, GalScreen luminescence, 90 h; inhibition, % at 2.09 µM; hit rate 21% among 5,600; AID 651740, 2012;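 active = mean inhibition above about 95%, with at least 55% of replicates also reaching it, limit read from the data; inconclusive = meets just one of the two conditions; inactive = meets neither condition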;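 also: plate controls were neutral control median for no effect and positive control median for full effect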
NIH3T3 tox: cytotoxicity in mouse NIH/3T3 fibroblasts, confirmation, cytotoxicity control for T. cruzi proliferation inhibitor project, cell-based, cherry-pick, single point; shares compounds with T cruzi growth-1; NIH/3T3 viability, CellTiter-Glo ATP luminescence, 90 h; cytotoxicity (signal decrease), % at 8.35 µM; hit rate 14% among 5,600; AID 651742, 2012;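 active = mean signal decrease across replicates above about 35% based on untreated-well scatter, with enough replicates individually passing, limit read from the data; inconclusive = no rule stated though some were filed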;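 also: 0% = median of neutral control wells and 100% = median of positive control wells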
3T3 cytotox 2: NIH/3T3 fibroblast cytotoxicity, confirmation, cytotoxicity control, cell-based, cherry-pick, single point, set 2; shares compounds with T cruzi growth-1; NIH/3T3 viability, CellTiter-Glo ATP luminescence, 90 h; inhibition, % at 24.9 µM; hit rate 56% among 5,600; AID 651744, 2012;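 active = mean loss of cell viability signal at or above a set limit, and enough replicates individually reaching it; inconclusive = meets only the mean limit or only the replicate share; inactive = meets neither condition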;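 also: 0% = median of neutral control wells and 100% = median of positive control wells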
Starred values were filed as active, the others as inactive; ? = inconclusive; nt = no result shown. Rows were chosen to be rich in hits. Some 5.8% of all compounds tested hit in one or more screens of this group.

SMILES | T cruzi growth-1 | Pf Dd2 inh | GASC1 inh | IDH1 mut inh | T cruzi growth-2 | T cruzi growth-3 | NIH3T3 tox | 3T3 cytotox 2
CCOC(=O)c1ccccc1NC(=O)COc1ccccc1C | nt | nt | nt | 0.0 | nt | nt | nt | nt
C[C@@H]1CN([C@@H](C)CO)C(=O)c2cc(C#CCN(C)C)cnc2O[C@H]1CN(C)S(=O)(=O)c1ccccc1 | 97.3* | -13.5 | 3.3 | -0.5 | 101.6* | 86.8 | -23.2 | -5.7
O=C(Nc1ccccc1)N1CCCCN2[C@@H](CO)[C@H](c3ccc(C4=CCCCC4)cc3)[C@@H]2C1 | ? | -43.1 | -0.3 | nt | 87.4 | 91.0 | 116.2* | 104.6*
O=C(c1ccc(F)cc1)N1CC(=O)N2[C@H](CO)[C@@H](c3ccc(C#Cc4ccc(F)cc4)cc3)[C@H]2C1 | nt | -29.1 | -0.8 | nt | nt | nt | nt | nt
CN1c2ccc(-c3ccccc3F)cc2[C@@H]2[C@@H](CCN2C(=O)Cc2ccccn2)[C@@H]1CO | 103.5* | -48.6 | 3.7 | nt | 101.1* | 39.8 | 6.2 | 17.1
C[C@@H]1CCCCO[C@@H](CN(C)C(=O)Nc2ccccc2)[C@@H](C)CN([C@H](C)CO)C(=O)c2cc(NC(=O)NC3CCCCC3)ccc2O1 | 23.3 | 8.7 | -0.3 | 0.7 | nt | nt | nt | nt
CN(C)CC#Cc1ccc([C@@H]2[C@@H](CO)N3CCCCN(C(=O)Nc4ccc(F)cc4)C[C@@H]23)cc1 | ? | -19.6 | 4.3 | nt | 106.2* | 81.6 | 1.6 | ?
O=C(Nc1cccc(Cn2cccn2)c1)c1cc(-c2ccncc2)nc2ccc(Br)cc12 | nt | nt | nt | -0.1 | nt | nt | nt | nt
COc1ccc(Br)cc1/C=N/NC(=O)c1ccccn1 | nt | nt | nt | 0.5 | nt | nt | nt | nt
C[C@@H]1CN([C@H](C)CO)S(=O)(=O)c2ccc(-c3ccccc3)cc2O[C@H]1CN(C)Cc1ccccc1 | 63.1 | -64.9 | 10.9 | 0.1 | nt | nt | nt | nt
O=S(=O)(c1cccs1)N1CCCCN2[C@@H](CO)[C@@H](c3ccc(C4=CCCCC4)cc3)[C@@H]2C1 | 75.8 | -63.3 | nt | nt | nt | nt | nt | nt
N#C[C@H]1N[C@@H](CO)[C@@H]1c1ccc(C#Cc2ccccc2F)cc1 | 99.1* | -8.3 | -0.6 | nt | 96.6* | 91.1 | 0.2 | 105.7*
COc1ccc2c3c([nH]c2c1)[C@@H](CO)N(Cc1ccc(F)cc1)CC31CCN(C(C)=O)CC1 | nt | 35.2 | nt | nt | nt | nt | nt | nt
C[C@H](CO)N1C[C@H](C)[C@@H](CN(C)Cc2ccc(C(=O)Nc3ccccc3N)cc2)Oc2c(NS(=O)(=O)c3ccccc3)cccc2C1=O | nt | -37.0 | 0.1 | 0.3 | nt | nt | nt | nt
COc1ccc(NC(=O)N(C)C[C@@H]2Oc3cc(-c4ccc(C)cc4)ccc3S(=O)(=O)N([C@@H](C)CO)C[C@@H]2C)cc1 | 103.7* | -87.4* | -2.0 | 0.4 | 114.6* | 69.8 | ? | 42.5*
O=S(=O)(c1cccs1)N1CCCCN2[C@H](CO)[C@H](c3ccc(-c4ccccc4)cc3)[C@H]2C1 | 87.9 | -1.1 | -0.5 | nt | nt | nt | nt | nt
C[C@H]1CN([C@@H](C)CO)C(=O)c2cc(NC(=O)c3ccncc3)ccc2O[C@@H]1CN(C)C(=O)Nc1cccc2ccccc12 | -6.6 | -9.0 | 2.1 | 0.6 | nt | nt | nt | nt
C/C=C/c1ccc2c(c1)O[C@@H](CN(C)Cc1ccncc1)[C@H](C)CN([C@H](C)CO)S2(=O)=O | 102.4* | -55.4 | 17.0 | 43.1* | 98.8* | 103.6* | ? | 69.0*
Cc1ccc(C)c(N(CC(=O)Nc2ccc(I)cc2)S(C)(=O)=O)c1 | nt | nt | nt | 0.0 | nt | nt | nt | nt
O=S(=O)(Cc1ccccc1)N1CCCCN2[C@H](C1)[C@H](c1ccc(C#Cc3ccccc3)cc1)[C@@H]2CO | 104.1* | -0.1 | -1.9 | nt | 108.4* | ? | 26.4 | 106.6*
CCn1c(SCC(=O)Nc2ccc(Cl)cc2Cl)nnc1-c1ccc(Cl)c(Cl)c1 | nt | nt | nt | 0.2 | nt | nt | nt | nt
Cc1ccccc1S(=O)(=O)N1CCCCN2[C@@H](CO)[C@@H](c3ccc(-c4cccc(F)c4)cc3)[C@@H]2C1 | 55.0 | -75.8 | -5.4 | nt | nt | nt | nt | nt
COc1ccc(-c2ccc3c(c2)O[C@@H](CN(C)C(=O)c2ccccc2F)[C@H](C)CN([C@H](C)CO)S3(=O)=O)cc1 | 113.7* | -74.5 | -2.5 | -0.2 | 104.8* | 66.9 | 39.5* | 70.2*
C[C@@H]1CCCCO[C@@H](CN(C)S(=O)(=O)c2ccc(Cl)cc2)[C@@H](C)CN([C@H](C)CO)C(=O)c2cc(NC(=O)C3CCCCC3)ccc2O1 | -10.7 | -79.1 | -1.7 | nt | nt | nt | nt | nt
COc1ccc(CN(C)C[C@H]2OCCCC[C@H](C)Oc3ccc(NC(=O)Nc4ccccc4)cc3C(=O)N([C@@H](C)CO)C[C@H]2C)cc1 | ? | -78.0 | -0.2 | nt | 109.1* | 43.0 | 17.5 | 34.4*
SMILES | T cruzi growth-1 | Pf Dd2 inh | GASC1 inh | IDH1 mut inh | T cruzi growth-2 | T cruzi growth-3 | NIH3T3 tox | 3T3 cytotox 2
CCC(=O)N1CC2(C1)[C@H](c1ccccc1)[C@H](CO)N2Cc1cc(F)ccc1F | nt | -50.2 | 0.3 | nt | nt | nt | nt | nt
O=C(C[C@@H]1C[C@H]2c3cc(NC(=O)Nc4ccccc4)ccc3O[C@H]2[C@H](CO)O1)NCc1cccc(F)c1 | 103.8* | -3.9 | 0.1 | -0.7 | -26.0 | -17.0 | 15.0 | 13.7
COC(=O)CNC(=O)c1ccc(S(=O)(=O)N2CCOCC2)cc1 | nt | nt | nt | 0.1 | nt | nt | nt | nt
COc1ccccc1CNC(=O)C[C@H]1CC[C@H](NC(C)=O)[C@H](CO)O1 | -57.3 | 1.8 | -1.5 | -0.1 | nt | nt | nt | nt
C[C@@H]1CCCCO[C@@H](CN(C)S(=O)(=O)c2ccccc2)[C@@H](C)CN([C@@H](C)CO)C(=O)c2cc(NC(=O)Nc3ccc(C(F)(F)F)cc3)ccc2O1 | 104.8* | -58.7 | 1.0 | nt | 103.3* | 106.1* | 36.9* | 63.0*
CN1c2ccc(-c3ccc(C#N)cc3)cc2[C@@H]2[C@@H](CCN2C(=O)c2cccc(F)c2)[C@H]1CO | ? | 25.0 | 1.3 | nt | 109.6* | 103.1* | 25.0 | 81.5*
CC(=O)NC[C@@H]1[C@@H](c2ccc(-c3ccccc3)cc2)[C@H](CO)N1C(=O)C1CC1 | 99.4* | 4.2 | -0.4 | nt | 4.0 | -9.1 | -6.6 | -10.4
O=C(CCCCCCC(=O)N/N=C/c1cccnc1)NO | nt | nt | nt | -0.2 | nt | nt | nt | nt
